The conditions of data set [1]: cited from earlier work.
A short description of data set [2]: 24-h euglycaemic clamp after a single SC dose. The data set is classed as in vivo, healthy subjects (human).
The format of data set [3] is in vivo, healthy subjects (human). Particulars: for C max,IDeg,SD, mean estimate: serum, ELISA. A digest of the protocol:
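Fasted healthy adults (n=20) in a randomised, open-label, complete crossover received single SC doses of 0.4 U/kg, 13–21 days apart. Dosing was by syringe into a lifted skinfold of anterior thigh, lower abdominal wall or outer deltoid, each followed by a 24-h euglycaemic clamp (4.5 mmol/L). Serum was sampled over 120 h and assayed by compound-specific sandwich ELISA (LLOQ 20 pmol/L).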

Where [4] appears, read: single SC dose 0.4 U/kg in abdomen, 20 evaluations.
[5] abbreviates: single SC dose 0.4 U/kg in deltoid, 20 evaluations.
Where [6] appears, read: single SC dose 0.4 U/kg in thigh, 19 evaluations.
Where [7] appears, read: single SC dose 0.4 U/kg, ANOVA of log-transformed AUC.
The mark [8] stands for this setting: single SC dose 0.4 U/kg, ANOVA of log-transformed values.

Read-outs that look alike come from different tables or passages of the source.

For the substance insulin degludec, the “Time to reach steady state” value in data set [1] (once-daily injections) is 2 to 3 days. Moreover, the “GIRmax,SD, mean estimate” value in data set [2] (setting [4]) is 3.0 mg/(kg·min). Also, the “GIRmax,SD, mean estimate” value in data set [2] (setting [5]) is listed as 3.0 mg/(kg·min). In addition, the “GIRmax,SD, mean estimate” value in data set [2] (setting [6]) was 2.7 mg/(kg·min). Also, the “Maximum concentration (C max,IDeg,SD) higher in deltoid or abdomen than in thigh” value in data set [3] (single SC dose 0.4 U/kg) is 23–27%. Also, the “C max,IDeg,SD, mean estimate” value in data set [3] (setting [4]) is given as 2,388 pmol/L. In data set [3] (setting [5]), the “C max,IDeg,SD, mean estimate” value is 2,462 pmol/L. Moreover, the “C max,IDeg,SD, mean estimate” value in data set [3] (setting [6]) is given as 1,938 pmol/L. Moreover, in data set [3] (setting [7]), the “AUCIDeg,0–120h,SD mean ratio [95 % CI], abdomen vs. deltoid” value was 1.01 [0.96–1.06]; the “AUCIDeg,0–120h,SD mean ratio [95 % CI], abdomen vs. thigh” value was 1.07 [1.03–1.11]; the “AUCIDeg,0–120h,SD mean ratio [95 % CI], deltoid vs. thigh” value is 1.06 [1.01–1.10]. Further, in data set [3] (setting [8]), the “C max,IDeg,SD mean ratio [95 % CI], abdomen vs. deltoid” value was 0.97 [0.84–1.12]; the “C max,IDeg,SD mean ratio [95 % CI], abdomen vs. thigh” value was 1.23 [1.07–1.42]; the “C max,IDeg,SD mean ratio [95 % CI], deltoid vs. thigh” value was 1.27 [1.08–1.49].
Consider insulin detemir, for which the “AUC higher following SC injection in abdomen or deltoid than in thigh” value in data set [1] was “approximately 10%”.
Regarding insulin glargine, in data set [1], the “Half-life after SC administration” value is given as 12 h.

The values are drawn from paper PMC4143594 (Clinical Drug Investigation, 2014).
